The list is not random: actives were taken first. Their share in the collection is about 2.1%.
MC4R barr agon = MC4R agonists recruiting beta-arrestin, primary screen, cell-based, luminescence, agonist arm of biased-ligand search; Melanocortin receptor 4 (Homo sapiens), P32245; U2OS MC4R beta-arrestin complementation; percent of melanotan II response, DMSO zero; activation, % at 8.9 µM; actives 0.98% (n = 360,000);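 active = activation above a per-plate cutoff, the mean activation of sample wells on that plate plus 3 SD, cut at about 8% in these data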
Target sequence (P32245 whole entry, looked up): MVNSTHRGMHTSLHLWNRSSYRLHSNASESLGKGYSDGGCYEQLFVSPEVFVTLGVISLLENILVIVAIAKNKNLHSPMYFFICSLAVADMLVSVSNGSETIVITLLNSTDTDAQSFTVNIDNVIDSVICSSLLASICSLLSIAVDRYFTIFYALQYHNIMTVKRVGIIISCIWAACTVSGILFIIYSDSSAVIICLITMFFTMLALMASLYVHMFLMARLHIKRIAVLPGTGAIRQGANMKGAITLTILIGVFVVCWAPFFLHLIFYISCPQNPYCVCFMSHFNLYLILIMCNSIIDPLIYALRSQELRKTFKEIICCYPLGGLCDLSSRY
MC4R antag cAMP = MC4R antagonists of cAMP signaling, primary screen, cell-based, TR-FRET, antagonist arm of biased-ligand search | actives 0.48% (n = 360,000) | AID 540295, 2011 | MC4R-expressing cells, MTII-stimulated cAMP, LANCE TR-FRET | Melanocortin receptor 4 (Homo sapiens), P32245 | inhibition, % at 6.5 µM;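 active = inhibition above its plate's cutoff, the mean of tested wells on that plate plus 3 SD, cut at about 29% in these data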;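 also: 0% = Melanotan II alone and 100% = Melanotan II plus saturating MCL0020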
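System – human MC4R-expressing U2OS cells · Also added – Melanotan II · Dosing – one concentration, 6.5 µM nominal · Timing – 30-min compound, 1-h challenge, 1-h detection, room temperature · Measured by – Eu-cAMP/anti-cAMP TR-FRET, emission 671 nm · Replicates – singlicate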
F508del corr = F508del CFTR correction, initial screen, CFBE line, single point | CFBE cells, YFP halide quenching; stimulated with forskolin plus potentiator P3; % fluorescence drop versus neutral controls | activity (quench increase), % at 7.58 µM | actives 0.36% (n = 350,000);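 active = mean added fluorescence quench of at least 8% versus neutral control, with both replicates also reaching 8%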;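 also: cells transiently co-express mutant CFTR-F508del with the halide-sensitive YFP; corrector assay measuring rescue of mutant channel to the surface after 24 h compound exposure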
SMARCA2 activ = SMARCA2 (BRM) function activators, primary screen, cell-based, luminescence, high throughput; MG213 cells, MMTV-luciferase reporter, dexamethasone, overnight; activation, % at 9.1 µM; actives 1% (n = 370,000); in the data active = activation above about 7.8%;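 also: 0% = vehicle wells and 100% = reference activator wells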
U2OS cAMP counter = nonselective cAMP signaling inhibitors, parental cells, counter-screen for MC4R biased antagonist project, cell-based, TR-FRET, U2OS, forskolin, triplicate; shares compounds with MC4R antag cAMP; LANCE TR-FRET; inhibition, % at 6.5 µM; actives 26% (n = 1,600); AID 602193, 2012;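 active = mean inhibition over triplicates above the low-control well mean plus 3 SD, set per campaign, cut at about 13% in these data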;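 also: signal is single emission at 671 nm which falls as cellular cAMP rises; 0% = forskolin-stimulated wells and 100% = buffer without forskolin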
MC4R cAMP antag = MC4R cAMP antagonists, retest, confirmation, cell-based, TR-FRET; shares compounds with MC4R antag cAMP; MC4R-expressing cells, MTII-stimulated cAMP; inhibition, % at 6.5 µM; actives 27% (n = 1,600); in the data active = inhibition above about 29%;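 also: 0% = agonist stimulated wells alone and 100% = agonist stimulated wells plus saturating reference antagonist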
* hit, by the source's call; . = no result shown.

SMILES | MC4R barr agon | MC4R antag cAMP | F508del corr | SMARCA2 activ | U2OS cAMP counter | MC4R cAMP antag
COc1cc(N2C(=O)C=CC2=O)ccc1N1C(=O)C=CC1=O | -4 | 103* | -3 | 7 | 62* | 79*
CC(C)NS(=O)(=O)c1ccc(CCC(=O)N2CCC(C(N)=O)CC2)cc1 | 0 | 31* | -2 | -2 | 4 | 9
CCC(=O)N1C[C@@H](C)[C@H](OC)CN(C)C(=O)c2ccc(NC(=O)Nc3ccc(Cl)cc3)cc2OC[C@H]1C | . | . | 0 | . | . | .
O=C(NNC(=O)c1ccc2ccccc2n1)c1ccc(O)cc1 | -1 | 5 | 4 | -3 | . | .
O=C1C=C(c2ccc3ncccc3c2)C[C@@H](c2ccc(F)cc2)C1 | 0 | 1 | . | . | . | .
COc1cc(C2NCC(c3ccc(Cl)cc3Cl)c3c2[nH]c2ccccc32)cc(OC)c1OC (configuration not stated) | 6 | 36* | 0 | -4 | 6 | 11
CCCCC(=O)Nc1ccc(C(=O)N(CC)c2ccccc2C)cc1 | 1 | 30* | -4 | 0 | 2 | -9
CC(=O)c1cccc(-c2cnc3c(NC=O)cc(-c4ccc(C(=O)N5CCOCC5)cc4)cn23)c1 | 6 | -8 | 1 | 7 | . | .
CC1=NNC(=O)/C1=C\c1cn(-c2ccccc2)nc1-c1cccs1 | -2 | 47* | -4 | 2 | 22* | 44*
COc1cccc(-n2ccnc2SCC(=O)N2CCc3ccccc32)c1 | 1 | -7 | . | 0 | . | .
CN(Cc1ccccc1)C(=C(Cl)Cl)/C(=C1/NCCN1C)[N+](=O)[O-] | -1 | 39* | 0 | -2 | 2 | 3
O=C(C[C@@H]1C[C@H]2c3cc(NC(=O)CC4CC4)ccc3O[C@H]2[C@H](CO)O1)NCc1ccncc1 | . | . | -5 | . | . | .
Cc1cnc(NC(=O)Cc2ccccc2Cl)s1 | 0 | 30* | 2 | 2 | -1 | -6
Clc1ncnc2c1oc1ccccc12 | -2 | 39* | . | 2 | -1 | 6
Cc1ccc(C(=O)O)cc1NC(=O)Nc1ccc2c(c1)OCO2 | 2 | 30* | 2 | 0 | 2 | -1
C[C@H]1CN([C@@H](C)CO)C(=O)c2cc(NC(=O)c3ccncc3)ccc2O[C@H]1CN(C)C(=O)Nc1ccccc1 | . | . | -1 | . | . | .
O=C(CSc1nccc(=O)[nH]1)NN(c1ccccc1)c1ccccc1 | 0 | 29* | 5 | 1 | -6 | -20
CCOC(=O)c1ccc(N=c2sc(C(=O)OC)cc(=O)n2-c2ccc(C(=O)OCC)cc2)cc1 | 1 | 32* | -1 | -3 | 6 | 18
CC(=O)c1ccc(-c2cnc3c(NC=O)cc(-c4ccc(C(=O)N5CCOCC5)cc4)cn23)cc1 | 5 | -3 | 1 | -1 | . | .
N#Cc1c(SC(C(=O)O)c2ccccc2)nc2c(c1-c1cccs1)CCCC2 (configuration not stated) | -1 | 31* | -2 | 1 | 18* | 27
COc1ccc(NC(=O)N2CC3(C2)CN(CC2CC2)[C@@H](CO)c2c3c3ccc(OC)cc3n2C)cc1 | . | . | 1 | . | . | .
O=C(CN(Cc1ccco1)Cc1ccco1)Nc1cc(S(=O)(=O)N2CCCCC2)ccc1Cl | 3 | 29* | 9.4* | -3 | 5 | 11
COc1cc(-c2cc(=O)c3c(O)cc(O)cc3o2)cc(OC)c1OC | 0 | -31 | -5 | 0 | . | .
O=C(NC(=O)c1cccc(F)c1)OC[C@@H]1CCCN2CCCC[C@H]12 | 0 | 1 | -2 | -1 | . | .
COc1ccc(-c2noc(CCC(=O)NCCc3cccc(C)c3)n2)cc1 | 0 | 29* | 2 | -3 | 4 | -7
O=C(C[C@@H]1CC[C@H](NS(=O)(=O)c2ccccc2)[C@@H](CO)O1)N1CCN(c2ccccc2)CC1 | . | . | 0 | . | . | .
Oc1ccc(C(c2nnnn2CCc2ccccc2)N2CCN(c3nc4ccccc4s3)CC2)cc1 (configuration not stated) | -1 | 31* | 2 | -4 | 2 | 13

Bioassay records as filed in PubChem BioAssay.
